Laboratory results reported in PMC5120626 (Dermatology and Therapy, 2016).

Legend:
Neutrophil granulocytes = test: Neutrophil granulocyte respiratory burst; type: cell-based; conditions: relative to ingenol disoxate
Summary of the method: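 Human neutrophils isolated from buffy coats by sedimentation, Lymphoprep density centrifugation and erythrocyte lysis. Plated at 2.5 × 10^5 cells/well in HBSS with Ca2+/Mg2+, 0.1% BSA and 5 mM glucose. Titrated test compound premixed with 10 µM hydroethidine for 40 min at ambient temperature; fluorescence ex 485/em 579 nm.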

[1] = test system: IL-8 release from primary epidermal keratinocytes; test: Keratinocyte IL-8 release; type: cell-based, human; conditions: relative to ingenol disoxate
Summary of the method: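 Primary adult human epidermal keratinocytes seeded at 1 × 10^4 cells/well in serum-free EpiLife with HKGS, overnight at 37 °C. Titrated test compound applied for 6 h. Secreted IL-8 measured by MSD 4-spot plates or HTRF. The EC50 is the concentration giving 50% of the maximum reached by a reference ingenol ester, from four experiments.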

[2] = Stability in phosphate buffer; type: physicochemical; conditions: phosphate buffer pH 7.4, 37 °C
[3] = test system: keratinocyte differentiation markers (INVL, TGM1, FLG, LOR) in primary human epidermal keratinocytes; test: Real-time quantitative PCR of keratinocyte differentiation markers; type: cell-based
Summary of the method: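 Primary human epidermal keratinocytes in low-calcium EpiLife (0.06 mM CaCl2) were given 100 nM test compound for 72 h, with or without 500 nM bisindolylmaleimide I for 30 min beforehand. High-calcium medium (1.8 mM) served as the differentiation reference. KRT1, KRT10, INVL, TGM1, FLG and LOR measured by qPCR, normalised to PPIA, RPLP0, GAPDH and TBP and expressed relative to vehicle. Two donors.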

[4] = test system: primary epidermal keratinocytes; test: Keratinocyte proliferation; type: cell-based, human; conditions: concentrations from 100 nM to 10 µM; 72 h
Summary of the method: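 Primary adult human epidermal keratinocytes (log phase) at 4 × 10^3 cells/well in serum-free EpiLife with HKGS, overnight at 37 °C. Exposed to titrated test compound for 72 h. Proliferation read as DNA content with CyQUANT Direct stain. Percent inhibition normalised to 1 µM geldanamycin.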

[5] = Skin penetration in a Franz chamber diffusion set-up; type: in vitro ADME, human; conditions: 21 h
Summary of the method: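 Full-thickness human abdominal skin in vertical Franz cells (2 cm orifice, nine cells per treatment) at 32 °C, with stirred EpiLife plus keratinocyte supplement as receptor. 0.1% w/v hydroalcoholic gel applied for 21 h. Surface excess removed, stratum corneum tape-stripped 12 times, then epidermis and dermis heat-separated and quantified. LOQ 3 ng/biopsy; Mann–Whitney comparison.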

UV-induced skin tumors = test: UV-induced skin cancer mouse model; type: in vivo; conditions: two consecutive days
Distribution coefficient = type: physicochemical; conditions: octanol/citrate buffer, pH 3
[6] = Stability in hydroalcoholic gel; type: physicochemical; conditions: for Largest single impurity (5-isomer re-arrangement product): 0.05% w/v gel, 25 °C/60%RH
Summary of the method: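 Hydroalcoholic gel at pH 2.8 in citrate buffer, containing benzyl alcohol and isopropanol. For assay, 0.4 g gel was dispersed in 0.1% phosphoric acid/acetonitrile 50:50 and diluted to 10.0 mL. Reverse-phase UHPLC on an HSS C18 column with a 50–95% acetonitrile gradient and UV at 220 nm, against an external reference standard. Run in duplicate.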

[7] = Local skin reaction in guinea pigs; type: in vivo, guinea pig; conditions: single topical application, 0.015% and 0.05% gel; hairless guinea pigs
Summary of the method: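 Seven female IAF hairless guinea pigs (Crl:HA-Hr Hr) received 10 µL of 0.015% or 0.05% gel, or vehicle, on five 2 cm2 flank fields, one condition per field. LSR was scored daily for up to 4 days as a composite of edema, erythema, ulceration and subcutaneous bleeding. Four animals were killed at 24 h for 4 mm punch biopsies and H&E sections.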

B16 melanoma = B16 melanoma mouse model; type: in vivo; conditions: 0.1% in hydroalcoholic gel, topical, two consecutive days; at 3 months
Summary of the method: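 Female C57BL/6J mice aged 8–10 weeks received 5 × 10^5 B16 cells intradermally in the flank. Once nodules were visible, tumours were measured by caliper (volume […]) and mice split into cohorts of 8–10 with equal volumes. Treatment was topical, 20 µL of 0.1% hydroalcoholic gel on two consecutive days. The endpoint was a tumour above 250 mm3 or ulceration.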

[8] = test system: primary epidermal keratinocytes; test: Keratinocyte viability and caspase 3/7 activation; type: cell-based, human; conditions: growth-arresting concentrations (100 nM and above); 72 h
[9] = First tier chemical stability assessment in aqueous buffer; type: physicochemical; conditions: aqueous buffer pH 7.4; 16 h, room temperature
[10] = cited from earlier work

## CCc1noc(CC)c1C(=O)OC1C(CO)=CC2C(=O)C3(C=C(C)C(O)C13O)C(C)CC1C2C1(C)C (stereo not shown) [compound 8, Ingenol-5-(3,5-Diethylisoxazole-4-Carboxylate)]
Neutrophil granulocytes
  fold less potent in neutrophil activation assay: ~56 fold
[1]
  fold less potent in IL-8 release assay: approximately tenfold
[2]
  20-isomer in equilibrated mixture: 86–88%

## CN(C)CCCn1cc(C2=C(c3c[nH]c4ccccc34)C(=O)NC2=O)c2ccccc21 [bisindolylmaleimide-1, bisindolylmaleimide I]
[3]; 500 nM, 30 min pre-incubation before 100 nM ingenol derivatives
  effect of pretreatment on marker induction by ingenol derivatives: abolished

## C/C=C(/C)C(=O)O[C@H]1C(C)=C[C@]23C(=O)[C@@H](C=C(CO)[C@@H](O)[C@]12O)[C@H]1[C@@H](C[C@H]3C)C1(C)C [Ingenol mebutate, Ingenol 3-Angelate]
[4]
  growth inhibition: Total growth inhibition without obvious signs of toxicity
[5]; 0.1% gel
  epidermal relative to dermal concentration: more than 100 fold
[5]; 0.1% in hydroalcoholic gel, topical
  Dermal exposure level: 364 ± 64 nM
[5]; 0.1% in hydroalcoholic gel, topical, stratum corneum removed
  epidermal concentration level: 100 µM
UV-induced skin tumors; 0.05% gel
  antitumor effect: slightly weaker effect
UV-induced skin tumors; 0.1% gel
  antitumor effect: comparable effect
UV-induced skin tumors; topical gel, SKH1 mice, largely maintained 5 weeks post treatment
  tumor clearance: more than 50%
Distribution coefficient
  logD at 24 h: 3.5
[6]; 0.05% gel, after 6 months storage at 25 °C/60%RH
  decrease of concentration: 8.0 % of label claim
[6]; 6 months
  Largest single impurity (5-isomer re-arrangement product): 5.1 area %
[6]; Start
  Largest single impurity (5-isomer re-arrangement product): 0.2 area %
[7]
  local skin reaction (LSR): robust LSR response
  time of peak local skin reaction: 24 h
[3]; 100 nM, 72 h, low calcium medium
  transcription of intermediate (INVL) and late (TGM1, FLG, LOR) keratinocyte differentiation markers: stimulated transcription
B16 melanoma
  animals remaining tumor free (overall tumor free survival): 45%
[8]
  cytotoxicity or apoptosis (viability, caspase 3/7): No signs of cytotoxicity or apoptosis
[9]
  compound recovered: 60%

## CCc1noc(CC)c1C(=O)OCC1=CC2C(=O)C3(C=C(C)C(O)C3(O)C1O)C(C)CC1C2C1(C)C (stereo not shown) [compound 9, Ingenol-20-(3,5-Diethylisoxazole-4-Carboxylate)]
Neutrophil granulocytes
  fold less potent in neutrophil activation assay: at least 150 fold
[1]
  fold less potent in IL-8 release assay: at least 150 fold
[2]; 24 h
  stability over time: did not change over time

## CC1=C[C@]23C(=O)[C@@H](C=C(CO)[C@@H](O)[C@]2(O)[C@H]1O)[C@H]1[C@@H](C[C@H]3C)C1(C)C [Ingenol]
[10]
  biological activity: lacks biological activity
